Source: ChEMBL document CHEMBL2380211, “Conformational restriction in a series of GPR119 agonists: differences in pharmacology between mouse and human” (Bioorg Med Chem Lett, 2013)
Converted amounts (≈) assume the structure as drawn. Blank lines part the entries; values can stand above or below the compound they belong to.

How the values were obtained:
[1] = molecular target: T1, Glucose-dependent insulinotropic receptor (Mus musculus, UniProt Q7TQP3); experiment: Agonist activity at mouse GPR119 overexpressed in HEK293S cells assessed as change in cAMP level after 45 mins by HTRF assay; format: functional, cell-based
T1 sequence (Q7TQP3 whole entry): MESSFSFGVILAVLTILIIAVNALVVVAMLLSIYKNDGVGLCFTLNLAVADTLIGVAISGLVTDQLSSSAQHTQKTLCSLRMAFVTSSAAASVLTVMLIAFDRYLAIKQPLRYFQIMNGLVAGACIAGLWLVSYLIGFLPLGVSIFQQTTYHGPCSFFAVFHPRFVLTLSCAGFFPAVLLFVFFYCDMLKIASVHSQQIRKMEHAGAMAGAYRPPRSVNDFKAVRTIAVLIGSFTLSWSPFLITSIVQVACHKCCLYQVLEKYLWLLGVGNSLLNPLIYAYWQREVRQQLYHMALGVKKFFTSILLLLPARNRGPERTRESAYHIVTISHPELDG

[2] = molecular target: T2, Glucose-dependent insulinotropic receptor (Homo sapiens, UniProt Q8TDV5); experiment: Agonist activity at human GPR119 overexpressed in HEK293S cells assessed as change in cAMP level after 45 mins by HTRF assay; format: functional, cell-based
T2 sequence (Q8TDV5 whole entry): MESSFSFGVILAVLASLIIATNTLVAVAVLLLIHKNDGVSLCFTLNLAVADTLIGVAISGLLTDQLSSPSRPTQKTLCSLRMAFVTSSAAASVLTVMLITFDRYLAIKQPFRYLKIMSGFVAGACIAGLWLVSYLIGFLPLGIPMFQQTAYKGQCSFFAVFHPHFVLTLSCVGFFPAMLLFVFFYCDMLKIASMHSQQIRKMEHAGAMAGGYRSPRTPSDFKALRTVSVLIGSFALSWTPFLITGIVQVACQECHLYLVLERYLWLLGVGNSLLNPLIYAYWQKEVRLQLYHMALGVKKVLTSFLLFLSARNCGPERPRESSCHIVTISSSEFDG

[3] = molecular target: T1, Glucose-dependent insulinotropic receptor; experiment: Displacement of [3H]-N-(2-fluoro-4-methylsulfonyl-phenyl)-6-[4-(3-isopropyl-1,2,4-oxadiazol-5-yl)-1-piperidyl]-5-nitro-pyrimidin-4-amine from mouse GPR119 overexpressed in baculovirus infected Sf21 cell membranes after 120 mins by scintillation counting analysis
[4] = molecular target: T2, Glucose-dependent insulinotropic receptor; experiment: Displacement of [3H]-N-(2-fluoro-4-methylsulfonyl-phenyl)-6-[4-(3-isopropyl-1,2,4-oxadiazol-5-yl)-1-piperidyl]-5-nitro-pyrimidin-4-amine from human GPR119 overexpressed in baculovirus infected Sf21 cell membranes after 120 mins by scintillation counting analysis
Mus musculus = experiment: Antidiabetic activity in C57BL6/JAX mouse assessed as reduction in blood glucose AUC at 50 mg/kg administered 30 mins prior to glucose challenge measured up to 90 mins by OGTT relative to control; format: functional; parameters: scale not given: the % may be the effect or the level left
In short: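 C57BL6/JAX mice given compound at 50 mg/kg, 30 min before a 2 g/kg oral glucose load. Blood glucose followed to 90 min. Value is the % reduction in blood glucose AUC.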

[5] = Apparent permeability from apical to basolateral side in MDCK cells at 10 uM; format: ADME, cell-based, Canis lupus familiaris; conditions: dog
In short: (§1)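 Compound incubated at 10 µM with cultured MDCK epithelial cells. Apparent permeability measured in both directions, A-B and B-A.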

[6] = 1-octanol-aqueous phosphate buffer distribution coefficient, log D of the compound at pH 7.4 after 30 mins by shake-flask method; format: physicochemical
In short: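 Partition of compound between 1-octanol and aqueous phosphate buffer, pH 7.4.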

[7] = Oral bioavailability in rat at 5 mg/kg; format: ADME, organism-based; conditions: in vivo
In short: (§2)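 Rats dosed at 2 mg/kg IV in 5% DMSO:95% hydroxypropyl beta cyclodextrin, and at 5 mg/kg orally as a 0.1% pluronic F127 suspension, both at 5 mL/kg.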

[8] = AUC in rat at 2 mg/kg, iv and 5 mg/kg, po; format: ADME, organism-based; conditions: plasma; in short: as §2
[9] = Half life in rat at 5 mg/kg, po; format: ADME, organism-based; parameters: dose 5 mg/kg, route oral; conditions: in vivo; in short: as §2
[10] = Half life in rat at 2 mg/kg, iv; format: ADME, organism-based; parameters: dose 2 mg/kg, route intravenous; conditions: in vivo; in short: as §2
[11] = Plasma clearance in rat at 2 mg/kg, iv and 5 mg/kg, po; format: ADME, organism-based; in short: as §2
[12] = Volume of distribution at steady state in rat at 2 mg/kg, iv and 5 mg/kg, po; format: ADME, organism-based; conditions: in vivo, read-out: Vdss; in short: as §2
[13] = Intrinsic clearance in rat hepatocytes measured per 10^6 cells; format: ADME, cell-based, Hepatocyte; conditions: read-out: CLH
[14] = Apparent permeability from basolateral to apical side in MDCK cells at 10 uM; format: ADME, cell-based, Canis lupus familiaris; conditions: dog; in short: as §1
Cytochrome P450 1A2 = molecular target: T3, Cytochrome P450 1A2 (Homo sapiens, UniProt P05177); experiment: Inhibition of CYP1A2 (unknown origin); format: ADME
T3 sequence (P05177 whole entry): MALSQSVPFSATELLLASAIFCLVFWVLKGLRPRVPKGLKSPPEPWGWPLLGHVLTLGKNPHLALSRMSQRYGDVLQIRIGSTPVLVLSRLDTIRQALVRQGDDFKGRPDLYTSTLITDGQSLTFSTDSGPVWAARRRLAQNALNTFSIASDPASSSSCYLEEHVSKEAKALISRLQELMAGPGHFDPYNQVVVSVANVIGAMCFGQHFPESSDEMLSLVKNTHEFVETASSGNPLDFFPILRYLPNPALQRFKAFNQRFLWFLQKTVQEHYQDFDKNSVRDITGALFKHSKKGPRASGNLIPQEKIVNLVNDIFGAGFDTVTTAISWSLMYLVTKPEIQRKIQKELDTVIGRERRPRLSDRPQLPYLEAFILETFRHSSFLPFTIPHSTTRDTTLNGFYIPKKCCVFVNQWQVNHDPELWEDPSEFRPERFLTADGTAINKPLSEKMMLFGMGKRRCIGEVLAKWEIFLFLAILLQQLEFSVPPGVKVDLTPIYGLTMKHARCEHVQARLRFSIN

[15] = Aqueous solubility of the compound in phosphate buffer at pH 7.4 at 25 degC after 24 hrs by LC-UV analysis; format: physicochemical
[16] = Fraction unbound in rat plasma by equilibrium dialysis method; format: ADME, cell-free
[17] = Fraction unbound in mouse plasma by equilibrium dialysis method; format: ADME, cell-free
[18] = molecular target: Voltage-gated inwardly rectifying potassium channel KCNH2 (Homo sapiens, UniProt Q12809); experiment: Inhibition of human ERG by IonWorks assay
Cytochrome P450 3A4 = Cytochrome P450 3A4 (Homo sapiens, UniProt P08684); experiment: Inhibition of CYP3A4 (unknown origin); format: ADME
Cytochrome P450 2D6 = Cytochrome P450 2D6 (Homo sapiens, UniProt P10635); experiment: Inhibition of CYP2D6 (unknown origin); format: ADME
Cytochrome P450 2C9 = Cytochrome P450 2C9 (Homo sapiens, UniProt P11712); experiment: Inhibition of CYP2C9 (unknown origin); format: ADME
Cytochrome P450 2C19 = Cytochrome P450 2C19 (Homo sapiens, UniProt P33261); experiment: Inhibition of CYP2C19 (unknown origin); format: ADME
Sequence of Cytochrome P450 2C19 (P33261 whole entry): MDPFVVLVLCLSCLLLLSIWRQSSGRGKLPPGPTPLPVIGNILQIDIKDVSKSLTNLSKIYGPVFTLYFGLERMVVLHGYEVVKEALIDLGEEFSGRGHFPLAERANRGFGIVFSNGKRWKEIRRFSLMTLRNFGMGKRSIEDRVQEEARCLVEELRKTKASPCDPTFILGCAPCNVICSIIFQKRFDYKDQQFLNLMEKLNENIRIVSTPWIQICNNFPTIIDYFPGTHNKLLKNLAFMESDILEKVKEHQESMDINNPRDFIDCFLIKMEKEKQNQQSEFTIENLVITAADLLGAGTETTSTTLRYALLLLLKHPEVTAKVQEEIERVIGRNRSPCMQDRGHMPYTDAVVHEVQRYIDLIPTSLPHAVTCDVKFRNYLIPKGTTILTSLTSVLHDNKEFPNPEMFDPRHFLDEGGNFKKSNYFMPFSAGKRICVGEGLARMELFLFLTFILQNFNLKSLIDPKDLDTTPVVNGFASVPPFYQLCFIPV

Sequence of Cytochrome P450 2D6 (P10635 whole entry): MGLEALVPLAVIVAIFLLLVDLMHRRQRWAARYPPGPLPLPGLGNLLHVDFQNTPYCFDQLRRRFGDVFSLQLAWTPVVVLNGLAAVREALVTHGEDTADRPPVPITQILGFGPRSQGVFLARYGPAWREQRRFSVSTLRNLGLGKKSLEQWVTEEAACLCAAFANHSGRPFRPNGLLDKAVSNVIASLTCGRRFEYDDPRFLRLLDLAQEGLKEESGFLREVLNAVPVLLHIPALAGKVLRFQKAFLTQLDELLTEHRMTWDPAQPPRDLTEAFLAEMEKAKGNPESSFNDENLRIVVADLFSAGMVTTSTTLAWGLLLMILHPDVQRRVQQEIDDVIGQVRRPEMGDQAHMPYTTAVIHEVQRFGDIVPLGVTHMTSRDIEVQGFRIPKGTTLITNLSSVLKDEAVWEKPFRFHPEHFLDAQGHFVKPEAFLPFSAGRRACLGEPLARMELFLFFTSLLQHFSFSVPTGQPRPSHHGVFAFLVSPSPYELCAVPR
Sequence of Cytochrome P450 2C9 (P11712 whole entry): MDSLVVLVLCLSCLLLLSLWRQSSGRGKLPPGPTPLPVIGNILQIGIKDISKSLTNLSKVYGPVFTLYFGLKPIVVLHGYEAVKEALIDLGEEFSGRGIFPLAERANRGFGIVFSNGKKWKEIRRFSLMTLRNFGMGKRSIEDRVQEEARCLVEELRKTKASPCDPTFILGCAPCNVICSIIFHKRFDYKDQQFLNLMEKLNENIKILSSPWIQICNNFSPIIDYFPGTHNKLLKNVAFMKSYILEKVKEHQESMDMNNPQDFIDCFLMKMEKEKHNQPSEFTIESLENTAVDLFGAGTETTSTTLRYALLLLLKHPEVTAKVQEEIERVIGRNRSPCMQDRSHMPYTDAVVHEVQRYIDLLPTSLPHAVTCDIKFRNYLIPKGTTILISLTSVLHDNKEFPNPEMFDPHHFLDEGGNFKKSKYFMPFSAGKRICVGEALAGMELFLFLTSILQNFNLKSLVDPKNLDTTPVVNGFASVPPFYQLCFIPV
Sequence of Cytochrome P450 3A4 (P08684 whole entry): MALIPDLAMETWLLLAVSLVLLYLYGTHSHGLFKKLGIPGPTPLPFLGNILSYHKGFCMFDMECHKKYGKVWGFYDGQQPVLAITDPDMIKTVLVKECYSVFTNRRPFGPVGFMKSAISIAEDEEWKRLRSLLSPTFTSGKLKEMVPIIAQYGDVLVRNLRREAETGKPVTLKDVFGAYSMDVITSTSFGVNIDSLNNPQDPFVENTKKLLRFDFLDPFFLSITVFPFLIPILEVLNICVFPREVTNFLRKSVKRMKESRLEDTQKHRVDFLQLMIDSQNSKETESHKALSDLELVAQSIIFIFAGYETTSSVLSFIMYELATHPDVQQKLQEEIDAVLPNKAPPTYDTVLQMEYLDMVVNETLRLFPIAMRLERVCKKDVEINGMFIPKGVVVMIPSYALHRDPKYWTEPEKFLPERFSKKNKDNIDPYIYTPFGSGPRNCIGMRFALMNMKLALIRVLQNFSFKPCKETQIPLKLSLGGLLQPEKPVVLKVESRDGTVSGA
Sequence of Voltage-gated inwardly rectifying potassium channel KCNH2 (Q12809 whole entry): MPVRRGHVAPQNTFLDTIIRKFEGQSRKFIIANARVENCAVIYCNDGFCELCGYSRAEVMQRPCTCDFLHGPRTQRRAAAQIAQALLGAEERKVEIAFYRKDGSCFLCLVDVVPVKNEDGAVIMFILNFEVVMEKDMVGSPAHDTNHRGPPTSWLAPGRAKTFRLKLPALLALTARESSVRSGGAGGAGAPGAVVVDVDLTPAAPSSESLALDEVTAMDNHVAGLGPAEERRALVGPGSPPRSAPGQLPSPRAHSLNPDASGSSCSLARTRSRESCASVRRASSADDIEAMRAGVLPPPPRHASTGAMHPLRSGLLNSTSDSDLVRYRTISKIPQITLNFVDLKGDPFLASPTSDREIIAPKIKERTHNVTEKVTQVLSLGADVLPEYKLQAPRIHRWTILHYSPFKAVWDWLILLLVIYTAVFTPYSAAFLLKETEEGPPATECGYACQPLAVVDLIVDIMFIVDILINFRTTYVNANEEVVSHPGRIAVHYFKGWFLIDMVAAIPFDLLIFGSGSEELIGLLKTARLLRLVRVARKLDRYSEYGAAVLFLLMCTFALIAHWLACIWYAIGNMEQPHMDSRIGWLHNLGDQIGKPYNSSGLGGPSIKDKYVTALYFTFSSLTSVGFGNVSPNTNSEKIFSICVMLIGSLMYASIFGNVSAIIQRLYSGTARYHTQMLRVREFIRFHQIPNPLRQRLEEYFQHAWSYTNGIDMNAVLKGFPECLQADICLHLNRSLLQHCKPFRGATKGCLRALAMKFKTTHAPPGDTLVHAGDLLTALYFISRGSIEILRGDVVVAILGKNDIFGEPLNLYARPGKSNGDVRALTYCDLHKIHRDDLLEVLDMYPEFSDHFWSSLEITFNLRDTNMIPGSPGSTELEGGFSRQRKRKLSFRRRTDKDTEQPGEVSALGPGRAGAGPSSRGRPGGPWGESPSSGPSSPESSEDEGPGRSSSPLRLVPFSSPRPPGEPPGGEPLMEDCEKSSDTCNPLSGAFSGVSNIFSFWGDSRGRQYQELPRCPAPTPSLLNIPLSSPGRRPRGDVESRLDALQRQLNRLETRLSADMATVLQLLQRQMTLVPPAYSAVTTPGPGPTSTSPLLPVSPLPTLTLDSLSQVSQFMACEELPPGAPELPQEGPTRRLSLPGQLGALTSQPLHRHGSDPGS

Structure (SMILES): CC(C)c1nc(N2CCN(c3ncc(OCc4ccncc4C#N)cn3)CC2)no1
EC50 [1]: 242 nM | EC50 [2]: 19 nM | IC50 [3]: 2720 nM | IC50 [4]: 12 nM

Structure (SMILES): C[C@@H]1CN(C(=O)OC2CC(F)(F)C2(F)F)CCN1c1ncc(OCc2ccncc2C#N)cn1 (some centres not stated)
EC50 [1]: 84 nM | EC50 [2]: 6 nM | IC50 [3]: 694 nM | IC50 [4]: 6 nM

Structure (SMILES): N#Cc1cnccc1COc1cnc(N2CCN(C(=O)OC3CC(F)(F)C3(F)F)CC2)nc1 (configuration not stated)
EC50 [1]: 252 nM | EC50 [2]: 20 nM | IC50 [3]: 758 nM | IC50 [4]: 25 nM | Activity (Mus musculus): 30%

Papp A→B at 10 µM [5]: 19 ×10⁻⁶ cm/s | logD at 0.5 h [6]: 3 | bioavailability [7]: 27% | AUC [8]: 3.2 µM·h | half-life [9]: 2.2 h | half-life [10]: 1.4 h | clearance [11]: 14 mL/min/kg | Vd [12]: 1.1 L/kg | hepatocyte CLint [13]: 27 µL/min/1e6 cells | Papp B→A at 10 µM [14]: 10 ×10⁻⁶ cm/s
Structure (SMILES): C[C@@H]1CN(C(=O)OCC(F)(F)F)CCN1c1ncc(OCc2ccncc2C#N)cn1
Activity (Mus musculus): 10%

Structure (SMILES): CC(C)(C)OC(=O)N1C2CCC1CN(c1ncc(OCc3ccncc3C#N)cn1)C2
EC50 [2]: 4 nM | IC50 [3]: 9 nM | IC50 [4]: 1 nM

Structure (SMILES): CC(C)(C)OC(=O)N1CC2CCC(C1)N2c1ncc(OCc2ccc(S(C)(=O)=O)cc2)cn1
EC50 [2]: 79 nM | IC50 [3]: 72 nM | IC50 [4]: 92 nM

Structure (SMILES): N#Cc1cnccc1COc1cnc(N2CCN(C(=O)OCC(F)(F)F)CC2)nc1
IC50 (Cytochrome P450 1A2): > 30000 nM | Papp A→B at 10 µM [5]: 32 ×10⁻⁶ cm/s | solubility at 24 h [15]: 3.3 µM (≈ 1.39 µg/mL) | fraction unbound [16]: 0.051 | fraction unbound [17]: 0.094 | logD at 0.5 h [6]: 3 | EC50 [1]: 698 nM | EC50 [2]: 47 nM | IC50 [3]: 4990 nM | IC50 [4]: 18 nM | Activity (Mus musculus): 21% | bioavailability [7]: 48% | AUC [8]: 4 µM·h | half-life [9]: 2.1 h | half-life [10]: 3.9 h | clearance [11]: 22 mL/min/kg | Vd [12]: 5.3 L/kg | hepatocyte CLint [13]: 12 µL/min/1e6 cells | IC50 [18]: 10000 nM | IC50 (Cytochrome P450 3A4): > 30000 nM | IC50 (Cytochrome P450 2D6): > 30000 nM | IC50 (Cytochrome P450 2C9): > 30000 nM | IC50 (Cytochrome P450 2C19): > 30000 nM

Structure (SMILES): CC(C)c1nc(N2C3CCC2CN(c2ncc(OCc4ccncc4C#N)cn2)C3)no1
EC50 [1]: 45 nM | EC50 [2]: 11 nM | IC50 [3]: 122 nM | IC50 [4]: 4 nM

Structure (SMILES): N#Cc1cnccc1COc1cnc(N2CC3CCC(C2)N3C(=O)OCC(F)(F)F)nc1
IC50 (Cytochrome P450 1A2): > 30000 nM | Papp A→B at 10 µM [5]: 25 ×10⁻⁶ cm/s | solubility at 24 h [15]: 3.8 µM (≈ 1.7 µg/mL) | fraction unbound [16]: 0.065 | fraction unbound [17]: 0.096 | logD at 0.5 h [6]: 3 | EC50 [1]: 20 nM | EC50 [2]: 9 nM | IC50 [3]: 104 nM | IC50 [4]: 8 nM | Activity (Mus musculus): 6% | bioavailability [7]: 17% | AUC [8]: 2.1 µM·h | half-life [9]: 2.6 h | half-life [10]: 1.7 h | clearance [11]: 11 mL/min/kg | Vd [12]: 1 L/kg | hepatocyte CLint [13]: 13 µL/min/1e6 cells | Papp B→A at 10 µM [14]: 20 ×10⁻⁶ cm/s | IC50 (Cytochrome P450 3A4): > 30000 nM | IC50 (Cytochrome P450 2D6): > 30000 nM | IC50 (Cytochrome P450 2C9): > 30000 nM | IC50 (Cytochrome P450 2C19): > 30000 nM

Structure (SMILES): N#Cc1cnccc1COc1cnc(N2CC3CCC(C2)N3C(=O)OC2CC(F)(F)C2(F)F)nc1 (configuration not stated)
EC50 [2]: 7 nM | IC50 [3]: 65 nM | IC50 [4]: 9 nM | Activity (Mus musculus): 3%

Structure (SMILES): CC(C)(C)OC(=O)N1C2CCC1CN(c1ncc(OCc3ccc(S(C)(=O)=O)cc3)cn1)C2
EC50 [2]: 11 nM | IC50 [3]: 5 nM | IC50 [4]: 3 nM
